Assay results from ChEMBL document CHEMBL1126247, “Iodoaminopotentidine and related compounds: a new class of ligands with high affinity and selectivity for the histamine H2 receptor” (J Med Chem, 1992).

Key:
[1] = Inhibition of the positive chronotropic response (H2-antagonism) of guinea pig right atrium relative to cimetidine.; assay type: functional, Cavia porcellus, Cardiac atrium
[2] = target: Histamine H2 receptor (Cavia porcellus) (UniProt P47747); assay: Histamine H2 receptor antagonism at a concentration of 1 umolar on the isolated guinea pig right atrium.; assay type: functional, tissue-based; details: Cardiac atrium
Sequence of Histamine H2 receptor (Cavia porcellus) (P47747 whole entry): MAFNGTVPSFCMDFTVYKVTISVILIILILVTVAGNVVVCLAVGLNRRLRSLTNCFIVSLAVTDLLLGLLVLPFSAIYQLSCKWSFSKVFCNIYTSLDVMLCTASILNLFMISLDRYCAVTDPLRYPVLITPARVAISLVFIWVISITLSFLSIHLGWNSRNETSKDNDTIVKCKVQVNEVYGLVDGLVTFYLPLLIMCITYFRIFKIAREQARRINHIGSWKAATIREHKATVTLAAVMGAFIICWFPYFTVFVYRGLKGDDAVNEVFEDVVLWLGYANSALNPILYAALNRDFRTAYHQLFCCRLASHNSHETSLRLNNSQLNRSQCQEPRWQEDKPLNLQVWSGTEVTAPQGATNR

[3] = target: Histamine H2 receptor (Cavia porcellus) (UniProt P47747); assay: Histamine H2 receptor antagonistic activity at a concentration of 0.3 uM on the isolated guinea pig right atrium; assay type: functional, tissue-based; details: Cardiac atrium
[4] = target: Histamine H2 receptor (Cavia porcellus) (UniProt P47747); assay: Histamine H2 receptor antagonistic activity at a concentration of 0.3 and 1 uM on the isolated guinea pig right atrium.; assay type: functional, tissue-based; details: Cardiac atrium
[5] = target: Histamine H2 receptor (Cavia porcellus) (UniProt P47747); assay: Inhibition of the positive chronotropic response (histamine H2 receptor antagonism) of guinea pig right atrium relative to cimetidine.; assay type: functional, tissue-based; details: Cardiac atrium
[6] = target: Histamine H2 receptor (Cavia porcellus) (UniProt P47747); details: Cardiac atrium, 10 uM
Histamine H2 receptor [7] = target: T1, Histamine H2 receptor (Cavia porcellus, UniProt P47747); assay: Inhibition of [125I]APT binding to histamine H2 receptor in guinea pig cerebral membranes.; assay type: cell membranes
T1 sequence (P47747 whole entry): as above
In short: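 Striatal membranes from male Hartley guinea pigs (200-300 g) in 50 mM sodium/potassium phosphate, pH 7.5, with 0.1% gelatin. Membranes incubated with 125I-APT 120 min at 25 °C, in triplicate. Stopped with cold buffer containing 0.1% BSA, then filtered on polyethylenimine-treated glass-fiber filters and γ-counted. […] Azido compounds handled under dim light.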

Histamine H2 receptor [8] = target: T1, Histamine H2 receptor; assay: Histamine H2 receptor antagonistic activity on the isolated guinea pig right atrium.; details: read-out: pA2 (converted)
[9] = target: Histamine H2 receptor (Cavia porcellus) (UniProt P47747); assay: Histamine H2 receptor antagonistic activity at concentrations of 0.3,1 and 3 uM on the isolated guinea pig right atrium.; assay type: functional, tissue-based; details: Cardiac atrium
[10] = target: Adrenergic receptor alpha-1 (Rattus norvegicus) (UniProt P15823+P23944+P43140); assay: Alpha-1 adrenergic receptor antagonistic activity at concentrations of 3,10,30and 100 uM on the rat aorta.; assay type: functional
In short: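 Endothelium-denuded thoracic aortic rings from the same rats, mounted isometrically, resting force 20 mN. Equilibration 140 min with two primings of 0.1 μM (R)-phenylephrine. Cumulative (R)-phenylephrine (0.003-10 μM) curves recorded with 1 μM (±)-propranolol present.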

[11] = target: Serotonin 2 (5-HT2) receptor (Rattus norvegicus) (UniProt P30994+P08909+P14842); assay: 5-hydroxytryptamine 2 receptor antagonistic activity at concentrations of3,10 and 30 uM on the rat tail artery.; assay type: functional, tissue-based
Sequence of Serotonin 2 (5-HT2) receptor (Rattus norvegicus) (P08909 whole entry, looked up): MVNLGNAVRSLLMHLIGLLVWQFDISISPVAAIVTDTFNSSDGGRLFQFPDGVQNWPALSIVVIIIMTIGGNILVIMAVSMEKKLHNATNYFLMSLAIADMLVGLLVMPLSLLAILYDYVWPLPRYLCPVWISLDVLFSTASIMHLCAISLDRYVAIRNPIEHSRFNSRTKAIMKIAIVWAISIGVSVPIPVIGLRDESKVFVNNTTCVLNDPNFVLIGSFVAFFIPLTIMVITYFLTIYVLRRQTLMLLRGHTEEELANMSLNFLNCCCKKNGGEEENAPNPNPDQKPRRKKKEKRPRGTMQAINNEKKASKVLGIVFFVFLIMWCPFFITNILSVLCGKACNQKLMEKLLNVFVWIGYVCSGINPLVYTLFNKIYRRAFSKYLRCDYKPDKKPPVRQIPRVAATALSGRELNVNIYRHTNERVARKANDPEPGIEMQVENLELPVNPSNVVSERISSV
Sequence of Serotonin 2 (5-HT2) receptor (Rattus norvegicus) (P14842 whole entry, looked up): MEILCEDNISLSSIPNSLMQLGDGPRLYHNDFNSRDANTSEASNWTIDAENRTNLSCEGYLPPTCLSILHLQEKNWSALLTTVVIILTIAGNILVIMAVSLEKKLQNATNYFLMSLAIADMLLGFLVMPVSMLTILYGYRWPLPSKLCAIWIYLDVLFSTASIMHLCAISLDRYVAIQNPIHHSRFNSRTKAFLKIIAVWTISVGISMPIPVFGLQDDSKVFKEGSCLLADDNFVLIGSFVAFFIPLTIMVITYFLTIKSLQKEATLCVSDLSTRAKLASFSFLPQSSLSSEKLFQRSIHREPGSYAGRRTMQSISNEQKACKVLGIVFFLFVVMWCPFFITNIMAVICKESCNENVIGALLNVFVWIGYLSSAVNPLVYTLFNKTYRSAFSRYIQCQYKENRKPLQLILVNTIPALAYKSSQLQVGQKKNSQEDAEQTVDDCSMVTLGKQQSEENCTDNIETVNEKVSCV
Sequence of Serotonin 2 (5-HT2) receptor (Rattus norvegicus) (P30994 whole entry, looked up): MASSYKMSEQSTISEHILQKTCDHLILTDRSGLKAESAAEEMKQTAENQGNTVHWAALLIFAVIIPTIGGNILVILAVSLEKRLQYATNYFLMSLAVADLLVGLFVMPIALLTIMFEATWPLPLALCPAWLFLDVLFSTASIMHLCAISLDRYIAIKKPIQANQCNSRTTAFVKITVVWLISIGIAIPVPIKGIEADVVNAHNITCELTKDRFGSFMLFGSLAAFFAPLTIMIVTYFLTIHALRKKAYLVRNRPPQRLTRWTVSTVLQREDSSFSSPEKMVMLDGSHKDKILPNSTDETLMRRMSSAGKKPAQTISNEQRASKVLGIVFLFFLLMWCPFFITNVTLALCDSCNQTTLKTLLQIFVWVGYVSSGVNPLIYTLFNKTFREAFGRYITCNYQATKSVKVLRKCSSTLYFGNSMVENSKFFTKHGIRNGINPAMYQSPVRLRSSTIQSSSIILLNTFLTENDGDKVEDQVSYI
In short: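 Endothelium-denuded ventral tail artery segments from male Wistar rats (280-350 g), resting force 5 mN, 120 min equilibration with one 1 μM 5-HT priming. Two to three cumulative 5-HT (0.01-10 μM) curves per preparation.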

[12] = target: Histamine H2 receptor (Cavia porcellus) (UniProt P47747); assay: Histamine H2 receptor antagonistic activity on the isolated guinea pig right atrium determined by Schild plot.; assay type: functional, tissue-based; details: Cardiac atrium
[13] = target: Muscarinic acetylcholine receptor M3 (Cavia porcellus) (UniProt Q8VH26); assay: muscarinic acetylcholine receptor M3 antagonistic activity at concentrations of 3 and 10 uM on the isolated guinea pig iluem.; assay type: functional
Sequence of Muscarinic acetylcholine receptor M3 (Cavia porcellus) (Q8VH26 1-587): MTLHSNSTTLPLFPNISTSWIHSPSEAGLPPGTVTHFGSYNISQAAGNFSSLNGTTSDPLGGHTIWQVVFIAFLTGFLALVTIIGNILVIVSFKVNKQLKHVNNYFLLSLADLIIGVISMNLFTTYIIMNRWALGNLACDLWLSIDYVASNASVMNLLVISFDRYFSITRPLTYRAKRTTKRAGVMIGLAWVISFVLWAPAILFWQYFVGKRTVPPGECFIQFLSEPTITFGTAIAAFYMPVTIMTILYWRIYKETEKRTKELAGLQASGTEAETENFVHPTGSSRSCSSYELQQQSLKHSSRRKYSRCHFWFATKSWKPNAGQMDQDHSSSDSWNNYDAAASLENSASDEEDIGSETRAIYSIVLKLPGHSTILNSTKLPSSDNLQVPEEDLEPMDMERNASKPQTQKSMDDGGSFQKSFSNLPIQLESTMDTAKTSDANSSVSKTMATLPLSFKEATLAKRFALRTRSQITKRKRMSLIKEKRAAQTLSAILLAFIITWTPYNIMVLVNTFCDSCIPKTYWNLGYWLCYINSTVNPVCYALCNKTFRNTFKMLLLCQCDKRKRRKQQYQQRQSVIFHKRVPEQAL
In short: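 Guinea pig proximal ileum, isotonic recording under a 10 mN load in gassed Tyrode's solution. Cumulative carbachol (3-300 nM) curves as reference agonist. Antagonist incubated 10 min. pK_B calculated from concentration ratio, or pA2 by Schild plot.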

[14] = target: Beta-1 adrenergic receptor (Cavia porcellus) (UniProt B0FL73); assay: Beta-1 Adrenergic receptor antagonistic activity at concentrations of 10 and 30 uM on the isolated guinea pig right atrium.; assay type: functional, tissue-based; details: Cardiac atrium
Sequence of Beta-1 adrenergic receptor (Cavia porcellus) (B0FL73 1-467): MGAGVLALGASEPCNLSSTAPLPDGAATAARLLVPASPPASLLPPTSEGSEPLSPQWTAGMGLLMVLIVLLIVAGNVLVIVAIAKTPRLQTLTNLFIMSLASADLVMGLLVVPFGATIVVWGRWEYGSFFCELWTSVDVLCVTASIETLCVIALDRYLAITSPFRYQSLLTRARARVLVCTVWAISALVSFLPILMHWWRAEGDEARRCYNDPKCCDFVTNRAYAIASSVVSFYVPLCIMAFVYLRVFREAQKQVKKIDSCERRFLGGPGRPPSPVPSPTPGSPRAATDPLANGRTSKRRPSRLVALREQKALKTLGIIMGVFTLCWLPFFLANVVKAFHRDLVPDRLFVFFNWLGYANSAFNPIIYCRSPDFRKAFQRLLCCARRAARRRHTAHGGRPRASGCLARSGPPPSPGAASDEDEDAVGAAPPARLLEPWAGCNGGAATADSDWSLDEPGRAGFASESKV
In short: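 Spontaneously beating guinea pig right atrium, isometric recording of chronotropic response. Cumulative isoprenaline (0.1-30 nM) curves as reference agonist. Incubation handled as in the H2 protocol. pK_B = -log[antagonist] + log(concentration ratio - 1).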

[15] = target: Histamine H1 receptor (Cavia porcellus) (UniProt P31389); assay: Histamine H1 receptor antagonistic activity at concentrations of 3 and 10 uM on the isolated guinea pig iluem.; assay type: functional
Sequence of Histamine H1 receptor (Cavia porcellus) (P31389 whole entry): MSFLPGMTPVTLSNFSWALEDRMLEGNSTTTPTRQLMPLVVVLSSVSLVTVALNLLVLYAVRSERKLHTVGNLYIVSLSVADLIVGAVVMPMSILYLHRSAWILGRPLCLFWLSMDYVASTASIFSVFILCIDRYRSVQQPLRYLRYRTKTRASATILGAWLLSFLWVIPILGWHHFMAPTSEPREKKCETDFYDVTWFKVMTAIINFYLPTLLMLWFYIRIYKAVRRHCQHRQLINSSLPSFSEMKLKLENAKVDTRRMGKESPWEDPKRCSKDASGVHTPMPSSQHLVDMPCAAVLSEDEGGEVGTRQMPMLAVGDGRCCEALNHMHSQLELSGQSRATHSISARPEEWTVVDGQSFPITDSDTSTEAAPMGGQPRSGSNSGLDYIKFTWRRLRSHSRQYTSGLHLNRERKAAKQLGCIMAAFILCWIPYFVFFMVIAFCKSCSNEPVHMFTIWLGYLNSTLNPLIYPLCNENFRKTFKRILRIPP
In short: (§1)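 Whole proximal guinea pig ileum segments in Tyrode's solution gassed with 95% O2/5% CO2, isotonic recording at 10 mN load. Cumulative histamine (0.01-3 μM) curves. Antagonist applied 10 min before the curve. pK_B from concentration ratio, or pA2 by Schild plot.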

Histamine H1 receptor = Histamine H1 receptor (Cavia porcellus, UniProt P31389); assay: Histamine H1 receptor antagonistic activity on the isolated guinea pig ileum determined by Schild plot.; assay type: functional, tissue-based; details: read-out: pA2 (converted); in short: as §1
Sequence of Histamine H1 receptor (P31389 whole entry): as above

Histamine H2 receptor [16] = target: T1, Histamine H2 receptor; assay: Inhibition of [125I]APT binding to H2 receptors in guinea pig cerebral membranes.; assay type: cell membranes
In short: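 Striatal membranes from male Hartley guinea pigs (200-300 g) in 50 mM sodium/potassium phosphate, pH 7.5, with 0.1% gelatin. Stopped with cold buffer containing 0.1% BSA, then filtered on polyethylenimine-treated glass-fiber filters and γ-counted. Azido compounds handled under dim light.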

[17] = target: Muscarinic acetylcholine receptor M3 (Cavia porcellus) (UniProt Q8VH26)
[18] = target: Histamine H2 receptor (Cavia porcellus) (UniProt P47747); assay: Potency to inhibit the positive chronotropic response (H2-antagonism) of guinea pig right atrium relative to cimetidine.; assay type: functional, tissue-based; details: Cardiac atrium
[19] = target: Histamine H1 receptor (Cavia porcellus) (UniProt P31389)
[20] = target: Histamine H2 receptor (Cavia porcellus) (UniProt P47747); assay: Histamine H2 receptor antagonistic activity at a concentration of 0.3 and 0.1 uM on the isolated guinea pig right atrium.; assay type: functional, tissue-based; details: Cardiac atrium

SMILES | Relative potency [1] [%] | pKB [2] | Relative potency [5] [%] | further results
N#CN/C(=N\CCCCCCNC(=O)c1ccccc1)NCCCOc1cccc(CN2CCCCC2)c1 | 158 | 6.6 | – | –
N#CN/C(=N\CCNC(=O)c1ccccc1[N+](=O)[O-])NCCCCOc1cccc(CN2CCCCC2)c1 | 1318 | 7.52 | – | –
N#CN/C(=N\CCCNC(=O)CCc1ccccc1)NCCCOc1cccc(CN2CCCCC2)c1 | 47 | 6.07 | – | –
N#CN/C(=N\CCNC(=O)c1ccc(N)cc1)NCCCCOc1cccc(CN2CCCCC2)c1 | 589 | – | – | pKB [3]: 7.17
N#CN/C(=N\CCCCCNC(=O)c1ccccc1)NCCCOc1cccc(CN2CCCCC2)c1 | 151 | 6.58 | – | –
N#CN/C(=N\CCNS(=O)(=O)c1ccccc1)NCCCOc1cccc(CN2CCCCC2)c1 | 186 | – | – | pKB [4]: 6.67
N#CN/C(=N\CCCNc1ccc(N=[N+]=[N-])cc1[N+](=O)[O-])NCCCCOc1cccc(CN2CCCCC2)c1 | – | 6.56 | 145 | –
CN/C(=N\CCSCc1nc[nH]c1C)NC#N | – | 6.4 | – | –
N#CN/C(=N\CCCNC(=O)c1ccccc1)NCCCOc1cccc(CN2CCCCC2)c1 | 550 | – | – | pKB [3]: 7.14
N#CN/C(=N\CCNC(=O)c1ccccc1)NCCCOc1cccc(CN2CCCCC2)c1 | 2630 | – | – | pKB [3]: 7.82
Nc1ccc(C(=O)NCCCOc2cccc(CN3CCCCC3)c2)cc1 | 263 | 6.82 | – | –
N#CN/C(=N\CCN)NCCCOc1cccc(CN2CCCCC2)c1 | 36 | – | – | pKB [6]: 5.95
N#CN/C(=N\CCNC(=O)CCCc1ccccc1)NCCCOc1cccc(CN2CCCCC2)c1 | 112 | 6.45 | – | –
N#CN/C(=N\CCCOc1cccc(CN2CCCCC2)c1)NCC(O)CNC(=O)c1ccccc1 (stereo not given) | 813 | – | – | pKB [4]: 7.31
Nc1ccc(C(=O)NCCNC(=O)NCCCOc2cccc(CN3CCCCC3)c2)cc1 | 676 | 7.23 | – | –
N#CN/C(=N\CCCNc1ccc(N=[N+]=[N-])cc1[N+](=O)[O-])NCCCOc1cccc(CN2CCCCC2)c1 | – | – | 245 | pKB [3]: 6.79
CNC(=C[N+](=O)[O-])NCCSCc1ccc(CN(C)C)o1 [RANITIDINE] | – | 7.2 | 631 | Ki (Histamine H2 receptor [7]): 53.7 nM
N#CN=C(NCCCOc1cccc(CN2CCCCC2)c1)NCCNC(=O)c1ccc(N=[N+]=[N-])c(I)c1 | – | – | – | Kb (Histamine H2 receptor [8]): 155 nM
N#CN/C(=N\CCNC(=O)c1ccc(N=[N+]=[N-])cc1)NCCCOc1cccc(CN2CCCCC2)c1 | – | 7.9 | 3160 | –
Cc1ccc(S(=O)(=O)NCC/N=C(\NC#N)NCCCCOc2cccc(CN3CCCCC3)c2)cc1 | 776 | 7.29 | – | –
N#CN/C(=N\CCNC(=O)CCc1ccccc1)NCCCOc1cccc(CN2CCCCC2)c1 | 74 | 6.27 | – | –
N#CN/C(=N\CCCCNC(=O)c1ccccc1)NCCCOc1cccc(CN2CCCCC2)c1 | 257 | 6.81 | – | –
N#CN/C(=N\CCCNc1ccccc1[N+](=O)[O-])NCCCCOc1cccc(CN2CCCCC2)c1 | – | 7.85 | 2820 | –
N#CN/C(=N\CCOC(=O)c1ccccc1)NCCCOc1cccc(CN2CCCCC2)c1 | 1738 | 7.64 | – | –
N#CN/C(=N\CCCNC(=O)c1ccc(N=[N+]=[N-])cc1)NCCCOc1cccc(CN2CCCCC2)c1 | – | 6.36 | 91 | –

SMILES | Relative potency [1] [%] | pKB [2] | Relative potency [5] [%] | further results
N#CN/C(=N\CCNC(=O)c1ccncc1)NCCCOc1cccc(CN2CCCCC2)c1 | 309 | 6.89 | – | –
N#CN/C(=N\CCCNC(=O)c1ccc(N=[N+]=[N-])cc1)NCCCCOc1cccc(CN2CCCCC2)c1 | – | – | 170 | pKB [3]: 6.63
N#CN/C(=N\CCCNC(=O)c1ccccc1)NCCCCOc1cccc(CN2CCCCC2)c1 | 158 | 6.6 | – | –
N#CN/C(=N\CCNC(=O)c1ccc(N=[N+]=[N-])c(I)c1)NCCCOc1cccc(CN2CCCCC2)c1 | – | – | 257 | pKB [9]: 6.98; pKB [10]: 6.17; pKB [11]: 6.05; Slope [12]: 1.2; pKB [13]: 5.48; pKB [14]: 5.12; pKB [15]: 5.62
N#CN/C(=N\CCNS(=O)(=O)c1ccccc1)NCCCCOc1cccc(CN2CCCCC2)c1 | 759 | 7.28 | – | –
N#CN=C(NCCCOc1cccc(CN2CCCCC2)c1)NCCNC(=O)c1cccc(I)c1 | – | – | – | Kb (Histamine H1 receptor): 2240 nM; Ki (Histamine H2 receptor [16]): 2.63 nM
N#CN/C(=N\CCNc1ccc(N=[N+]=[N-])cc1[N+](=O)[O-])NCCCCOc1cccc(CN2CCCCC2)c1 | – | – | 1180 | pKB [3]: 7.47
N#CN=C(NCCCOc1cccc(CN2CCCCC2)c1)NCCNC(=O)c1ccc(N)c(I)c1 | – | – | – | Kb (Histamine H2 receptor [8]): 27.5 nM; Ki (Histamine H2 receptor [7]): 0.708 nM
N#CN/C(=N\CCNC(=O)Cc1ccccc1)NCCCOc1cccc(CN2CCCCC2)c1 | 339 | 6.93 | – | –
N#CN/C(=N\CCNc1ccc(N=[N+]=[N-])cc1[N+](=O)[O-])NCCCOc1cccc(CN2CCCCC2)c1 | – | 7.39 | 977 | –
N#CN/C(=N\CCNC(=O)c1ccc(N=[N+]=[N-])cc1)NCCCCOc1cccc(CN2CCCCC2)c1 | – | – | 1380 | pKB [3]: 7.54
N#CN/C(=N\CCNC(=O)c1cccc(I)c1)NCCCCOc1cccc(CN2CCCCC2)c1 | – | 6.56 | – | Ki (Histamine H2 receptor [16]): 5.25 nM; pKB [17]: 5.59; Relative potency [18]: 145%; pKB [19]: 6.15
N#CN/C(=N\CCCOc1cccc(CN2CCCCC2)c1)NCC(O)CNc1ccccc1[N+](=O)[O-] (stereo not given) | – | – | 871 | pKB [20]: 7.34
N#CN/C(=N\CCNC(=O)c1ccc(N)c(I)c1)NCCCCOc1cccc(CN2CCCCC2)c1 | – | – | 891 | pKB [3]: 7.35
N#CN/C(=N\CCNC(=O)c1cc(I)c(N)c(I)c1)NCCCCOc1cccc(CN2CCCCC2)c1 | – | – | 2880 | pKB [4]: 7.86
N#CN/C(=N\CCNC(=O)c1cccc(N)c1)NCCCOc1cccc(CN2CCCCC2)c1 | 776 | – | – | pKB [4]: 7.29
Cc1ccc(S(=O)(=O)NCC/N=C(\NC#N)NCCCOc2cccc(CN3CCCCC3)c2)cc1 | 54 | 6.13 | – | –
N#CN/C(=N\CCCNc1ccccc1[N+](=O)[O-])NCCCOc1cccc(CN2CCCCC2)c1 | – | – | 1320 | pKB [20]: 7.52
N#CN/C(=N\CCNC(=O)c1ccccc1)NCCCCOc1cccc(CN2CCCCC2)c1 | 1862 | 7.67 | – | –
N#CN/C(=N\CCCCNC(=O)c1ccc(N)cc1)NCCCOc1cccc(CN2CCCCC2)c1 | 81 | 6.31 | – | –
O=C(NCCCOc1cccc(CN2CCCCC2)c1)NCCNC(=O)c1ccccc1 | 50 | 6.1 | – | –
C/N=C(/NC#N)NCCSCc1csc(NC(=N)N)n1 | – | 7.8 | – | –
CC(C)(C)OC(=O)Nc1ccc(CC(=O)NCC/N=C(\NC#N)NCCCCOc2cccc(CN3CCCCC3)c2)cc1 | 44 | 6.04 | – | –
CC(C)(C)OC(=O)Nc1ccc(C(=O)NCC/N=C(\NC#N)NCCCOc2cccc(CN3CCCCC3)c2)cc1 | 295 | – | – | pKB [4]: 6.87
